Measurements taken from paper PMC5496795 (Clinical cancer research : an official journal of the …, 2017).

Columns and labels:
[1] = tested on: localized prostate cancer; settings: published trial data in localized prostate cancer; ref not given; cited from earlier work
PC-3 tumors = assay: Histology/IHC of PC-3 tumors; assay type: in vivo, athymic nude male mice
How it was run: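 PC-3 xenograft tumours were taken after treatment, fixed in 10% buffered formalin, paraffin-embedded and cut at 5 micron. Sections were stained with anti-mouse CD31 antibody for vessel density and by TUNEL for cell death. VTP was an i.v. photosensitizer (9 mg/kg) followed immediately by 10 min of 755 nm laser illumination of the tumour area.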

PC-3 xenografts = assay: Combination therapy, tumor growth of PC-3 xenografts; assay type: in vivo, athymic nude male mice; settings: PC-3 tumor bearing animals
How it was run: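 PC-3 cells (5 ×10⁶ in 1:1 media/Matrigel) were implanted in the shoulder of 6–8-week-old males. At about 100 mm³ the mice were randomised to four arms: sham (i.v. saline plus illumination), VTP, radiolabelled peptide (14.8 MBq retro-orbital i.v.), or both. For VTP, 4 h after the peptide, the photosensitizer (9 mg/kg, i.v. bolus, in 5% dextran) was followed immediately by 10 min of 755 nm laser to the tumour plus a 1 mm rim. Tumours were measured by caliper twice weekly to 34 days.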

[2] = tested on: GRPr-expressing prostate cancer xenografts; settings: in vivo; cited from earlier work

Molecule | Cases with absent evidence of cancer (local tumor ablation) [1] [%] | Vessel density in PC-3 tumors (IHC anti-CD31) (PC-3 tumors; 24 hours post VTP treatment, compared to control tumors) | TUNEL staining of tumors (cell death) (PC-3 tumors; PC-3 tumors, post VTP treatment) | Animals remaining tumor free at 34 days post treatment (PC-3 xenografts) | Fraction of delivered radioactivity washed out at 24 hours p.i. [2] | Time of optimal tumor uptake post injection [2] [h]
CC[C@H]1c2cc3[n-]c(c(CC(=O)OC)c4nc(cc5[n-]c(cc(n2)[C@@H]1C)c(C(C)=O)c5C)[C@@H](C)[C@@H]4CCC(=O)[O-])c(C(=O)NCCS(=O)(=O)[O-])c3C.[H+].[H+].[Pd+2] [VTP] | 80 | markedly reduced vessel density | stained positive | 2/12 |  | 
^111In-DOTA-PEG4-D-Phe-Gln-Trp-Ala-Val-Gly-His-Sta-Leu-NH2 [^111In-DOTA-AR] |  |  |  |  | about 2/3 | 1 to 4
